From PubChem
STAT3 act-1: activators of IL-6 induced STAT3 signaling. U3A cells, IL-6 STAT3-luciferase reporter, luminescence; 100% = signal with IL-6 EC80 alone. activation (% of control), % at 5.6 µM. 0.91% of 190,000 active. AID 871;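 active = activation above the screen-wide mean of compound activation plus 3 SD, cut at about 130% in these data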;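 note: 0% = background luminescence of wells with medium and substrate only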
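Material: human U3A cells carrying STAT3-luciferase construct. Measured by: reporter luminescence signal. Timing: compound 1 h, then IL-6 6 h at 37 °C.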
STAT1 blocker: inhibitors of IFN-gamma induced STAT1 signaling. AID 920. inhibition, % at 5.5 µM. 0.35% of 200,000 active. NIH 3T3 STAT1-luciferase reporter, luminescence;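 active = inhibition above a set limit, the mean inhibition across all tested compounds plus 3 SD, cut at about 34% in these data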;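 note: 0% = IFN-gamma with DMSO and 100% = IFN-gamma with 300 µM nifuroxazide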
STAT3 blocker: inhibitors of IL-6 induced STAT3 signaling; U3A cells, IL-6 STAT3-luciferase reporter, luminescence; host cell line lacks STAT1; inhibition, % at 5.5 µM; 0.89% of 190,000 active;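 active = inhibition above the mean inhibition across all screened compounds plus 3 SD, cut at about 44% in these data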;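 note: 0% = DMSO only wells and 100% = 100 µM nifuroxazide control wells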
HSP90 refold inh: inhibitors of HSP90 luciferase refolding in rabbit reticulocyte lysate | luciferase refolding luminescence, 3 h | inhibition, % at 5.6 µM | 0.91% of 290,000 active | AID 1789;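 active = inhibition above the screen-wide mean plus 3 SD, computed separately per campaign, cut at about 16% in these data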;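 note: 0% = DMSO wells and 100% = 60 µM geldanamycin wells; inhibitors lower the luminescence because luciferase stays unfolded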
STAT3 act-2: STAT3 activation, confirmation assay | shares compounds with STAT3 act-1 | U3A STAT3-luciferase reporter, IL-6 potentiation, luminescence; U3A cells lack STAT1; 100 means same as IL-6 alone | potentiation (% of control), % at 5.7 µM | 64% of 1,200 active | AID 1267;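 active = percent activation of the STAT3 luciferase reporter above a set limit taken from the earlier primary screen, cut at about 130% in these data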;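 note: 0% = background signal of medium plus substrate and 100% = median of IL-6 with DMSO wells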
NFkB act 2: activates NF-kappaB, counter-screen to STAT3 activators; 11% of 1,200 active; AID 1309; activation (% of control), % at 5.7 µM; human cells, NF-kappaB reporter activation; shares compounds with STAT3 act-1; in the data active = activation above about 120%;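 note: reporter induced by TNF-alpha stimulation; 100% = median of stimulated DMSO wells and 0% = no signal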
STAT1 act STAT3c: counter-screen for STAT3 activators: STAT1 activation. shares compounds with STAT3 act-1. NIH 3T3 STAT1-luciferase reporter, IFN-gamma, luminescence. 13% of 1,200 active. activation (% of control), % at 5.7 µM. AID 1318;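 active = activation above the solvent-only control well mean plus 3 SD, set per screening run, cut at about 120% in these data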;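 note: 100% = IFN-gamma with DMSO median signal so 100% means no change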
The depositor's hits bear a star; nt = not tested or not shown. Compounds with a hit are over-represented: about 2% of the library has one in this group of screens.

SMILES | STAT3 act-1 | STAT1 blocker | STAT3 blocker | HSP90 refold inh | STAT3 act-2 | NFkB act 2 | STAT1 act STAT3c
C[C@H](NC(=O)[C@@H]1Cc2ccccc2CN1)C(=O)NCC1CCCO1 (some centres not stated) | nt | nt | nt | 1.4 | nt | nt | nt
Cn1cc(C(C[N+](=O)[O-])c2ccccc2)c2ccccc21 (configuration not stated) | nt | nt | nt | -3.8 | nt | nt | nt
COc1cc(NC(=O)c2cc3ccccc3o2)c(OC)cc1Br | 149.4* | -0.1 | -49.5 | 1.2 | 135.4* | 100.9 | 101.8
CC1S/C(=C(\C#N)C(=O)NCc2ccco2)N(Cc2ccco2)C1=O (configuration not stated) | 142.4* | 9.9 | -46.3 | -2.2 | 130.4 | 103.9 | 95.4
Cc1noc(C)c1-c1nc(CSc2ccccc2)no1 | nt | nt | nt | -2.0 | nt | nt | nt
COc1ccc2[nH]c(C(=O)Nc3ccc(C)c(F)c3)cc2c1 | nt | nt | nt | -1.2 | nt | nt | nt
CN(C)c1ccc(CNS(=O)(=O)c2ccc3c(c2)C(C)(C)C(=O)N3C)cc1 | nt | nt | nt | 1.6 | nt | nt | nt
NC(=O)c1nsc(C(=O)N(Cc2ccc(F)cc2)C(C(=O)NCC2CCCO2)c2ccc(O)cc2)c1N (configuration not stated) | nt | nt | nt | -3.8 | nt | nt | nt
COc1ccccc1C(=O)Nc1cc(Cl)ccc1O | 151.1* | 8.2 | -52.2 | 2.4 | 161.9* | 109.0 | 114.2
Cn1nc(-c2ccccc2)c2nc3ccccc3nc21 | 149.7* | 13.5 | -50.9 | -3.1 | 139.7* | 104.8 | 93.0
Cc1ccc(-c2cc(-c3ccccc3[N+](=O)[O-])[nH]n2)c(O)c1 | 141.7* | 2.5 | -37.5 | -2.9 | 135.7* | 131.1* | 94.5
COC(=O)C1=C(CS(=O)(=O)c2cc(Cl)ccc2OC)NC(=O)NC1c1ccc(O)c(OC)c1 (configuration not stated) | nt | nt | nt | -3.6 | nt | nt | nt
CN1N=C(C(=O)N2CCc3c([nH]c4ccccc34)C2c2c(F)cccc2Cl)CCC1=O (configuration not stated) | 153.7* | -10.5 | -53.3 | 3.5 | 149.6* | 104.5 | 113.7
CC(=O)Nc1ccc(NC(=O)c2ccc(CSc3ccccc3)o2)cc1 | 144.3* | 1.3 | -45.2 | 2.0 | 113.1 | 105.4 | 107.3
Clc1ccc(CO/N=C2\CCCc3nonc32)c(Cl)c1 | 85.8 | 6.0 | 15.5 | 4.2 | nt | nt | nt
Cn1c(C(C#N)C(=O)c2ccco2)nc2ccccc21 (configuration not stated) | 135.9* | -12.2 | -34.7 | 0.5 | 136.1* | 111.2 | 124.4*
CN(C)C(=O)[C@H]1C[C@H]1[C@@H](O)[C@H](CO)NC(=O)[C@H](Cc1ccccc1)NC(=O)OC(C)(C)C | nt | nt | nt | -4.5 | nt | nt | nt
CCN(CC)P(=O)(Nc1ccc(C)cc1Br)c1ccc(N(C)C)cc1NC(=O)c1ccco1 (configuration not stated) | 149.7* | -4.4 | -58.1 | 1.9 | 144.2* | 103.2 | 110.8
Cc1ccc(S(=O)(=O)N2CCCC2)cc1C(=O)N1CCN(Cc2ccccc2)CC1 | nt | nt | nt | -2.6 | nt | nt | nt
COc1cc(C2C(C#N)=C(N)Oc3cc(O)ccc32)cc(OC)c1OC (configuration not stated) | 112.2 | 9.9 | -9.9 | -1.2 | nt | nt | nt
NC(=NC(=O)c1ccccc1)N1CCN(C(c2ccccc2)c2ccccc2)CC1 | nt | nt | nt | -1.0 | nt | nt | nt
Cc1ccc2cccc(N=Cc3c(C)[nH]n(-c4ccccc4)c3=O)c2n1 | 137.1* | -4.9 | -51.0 | -1.5 | 134.8* | 107.2 | 109.6
COc1ccc(C(O)(c2ccccc2OC)C(CN2CCOCC2)c2ccccc2)cc1 (configuration not stated) | 104.2 | -0.2 | 3.1 | -0.2 | nt | nt | nt
O=[N+]([O-])c1cccc(C2Nc3cccc4cccc(c34)N2)c1 | 98.8 | -3.9 | 5.0 | 1.1 | nt | nt | nt
CC(=O)c1cccc(NC(=O)Nc2nc(C)cc(C)n2)c1 | nt | nt | nt | -3.3 | nt | nt | nt
SMILES | STAT3 act-1 | STAT1 blocker | STAT3 blocker | HSP90 refold inh | STAT3 act-2 | NFkB act 2 | STAT1 act STAT3c
O=C(CS(=O)c1ccccc1[N+](=O)[O-])Oc1ccc(Br)cc1 (configuration not stated) | 104.6 | 20.0 | 6.6 | 1.9 | nt | nt | nt
Clc1ccsc1-c1ccnc(-n2cccc2)n1 | 140.5* | -6.5 | -36.0 | 4.4 | 160.2* | 108.3 | 107.8
CC1CC(C)CN(C(=O)CSC2=Nc3ccccc3C3=NC(Cc4c[nH]c5ccccc45)C(=O)N23)C1 (configuration not stated) | 140.2* | -8.2 | -47.5 | 4.0 | 129.4 | 105.0 | 109.2
O=C(Nc1cccc(F)c1)c1ccc(CSc2ccccc2)o1 | 107.2 | 2.2 | -11.5 | -0.2 | nt | nt | nt
COc1ccccc1C(=O)Nc1cc2ccccc2oc1=O | 184.2* | -22.3 | -87.1 | -0.9 | 191.8* | 135.3* | 165.7*
CC1=NN(c2ccc(Cl)cc2)C(=O)C1C(c1cccc(O)c1)c1c(C)[nH]n(-c2ccc(Cl)cc2)c1=O (configuration not stated) | 145.6* | -0.1 | -53.0 | 11.4 | 160.2* | 102.9 | 103.5
CCn1nc(C)c(CNC(=O)C2CCC(=O)N(CCc3ccc(OC)cc3)C2)c1C (configuration not stated) | nt | nt | nt | -4.9 | nt | nt | nt
COc1cc2c(cc1OC)-c1cc(N3CCc4ccccc43)nc(=O)n1CC2 | nt | nt | nt | 0.8 | nt | nt | nt
CCn1cc(CN2CCCC(C(=O)Nc3ccc(-c4cscn4)cc3)C2)cn1 (configuration not stated) | nt | nt | nt | -0.9 | nt | nt | nt
O=c1cc(O)c2ccccc2n1Cc1ccccc1F | 137.9* | 4.1 | -34.7 | -4.2 | 97.6 | 106.6 | 103.6
COc1ccc(-n2c(=O)c3c4c(sc3n3c(=S)[nH]nc23)COC(C(C)C)C4)cc1 (configuration not stated) | nt | nt | nt | 1.6 | nt | nt | nt
CCOc1ccc(NC(=O)c2ccccc2NC(=O)CN(C)CC(=O)Nc2ccc(C)cc2)cc1 | 148.7* | -0.7 | -50.9 | 0.5 | 119.1 | 108.1 | 120.0
CC(C)(Oc1ccc(Cl)cc1)C(=O)OCC(=O)NCCc1ccccc1 | nt | nt | nt | -0.4 | nt | nt | nt
O=C(O)c1cc(Cl)c2ccccc2c1O | 138.9* | 4.0 | -44.0 | 5.5 | 130.5 | 108.8 | 107.2
COc1cc(CNC(=O)c2cccc(COc3ccc(Cl)cc3)c2)cc(OC)c1 | 82.7 | -7.9 | 19.4 | 15.7 | nt | nt | nt
COc1cc(/C=N/NC(=S)NC(C)C)ccc1OCC(=O)Nc1c(C)cc(C)cc1C | 146.9* | 6.8 | -59.9 | 1.0 | 137.5* | 98.8 | 101.7
O=C(O)CCC(=O)Nc1nnc(C(F)(F)F)s1 | 94.2 | 2.3 | 10.0 | 2.0 | nt | nt | nt
Cc1ccc(S(=O)(=O)N(CC(O)CN2C(=O)NC(C)(C)C2=O)c2ccccc2)cc1 (configuration not stated) | 187.4* | 1.9 | -104.6 | 2.6 | 95.8 | 108.7 | 100.6
COC(=O)Cn1c(=O)c2c(nc3n2CCCN3CCc2ccc(OC)c(OC)c2)n(C)c1=O | nt | nt | nt | -0.2 | nt | nt | nt
CCOC(=O)C1=C(C)OC(N)=C(C#N)C1c1cc2c(cc1[N+](=O)[O-])OCO2 (configuration not stated) | 89.4 | 14.7 | 18.3 | 3.0 | nt | nt | nt
